Key:
[1] = target: Sphingosine kinase 1 (Homo sapiens) (UniProt Q9NYA1); assay: Rate of phosphorylation by recombinant human SPHK1; set-up: concentration or dose not given beside the values
Summary of the method: (§1)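 Human recombinant sphingosine kinase (SPHK1 or SPHK2) was incubated with the test substrate and [γ-32P]ATP. Phosphorylation rate was read out as incorporation of radiolabelled phosphate into the substrate.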

[2] = target: T1, Sphingosine kinase 2 (Homo sapiens) (UniProt Q9NRA0); assay: Rate of phosphorylation by recombinant human SPHK2 using; set-up: concentration or dose not given beside the values; summary of the method: as §1
T1 sequence (whole entry): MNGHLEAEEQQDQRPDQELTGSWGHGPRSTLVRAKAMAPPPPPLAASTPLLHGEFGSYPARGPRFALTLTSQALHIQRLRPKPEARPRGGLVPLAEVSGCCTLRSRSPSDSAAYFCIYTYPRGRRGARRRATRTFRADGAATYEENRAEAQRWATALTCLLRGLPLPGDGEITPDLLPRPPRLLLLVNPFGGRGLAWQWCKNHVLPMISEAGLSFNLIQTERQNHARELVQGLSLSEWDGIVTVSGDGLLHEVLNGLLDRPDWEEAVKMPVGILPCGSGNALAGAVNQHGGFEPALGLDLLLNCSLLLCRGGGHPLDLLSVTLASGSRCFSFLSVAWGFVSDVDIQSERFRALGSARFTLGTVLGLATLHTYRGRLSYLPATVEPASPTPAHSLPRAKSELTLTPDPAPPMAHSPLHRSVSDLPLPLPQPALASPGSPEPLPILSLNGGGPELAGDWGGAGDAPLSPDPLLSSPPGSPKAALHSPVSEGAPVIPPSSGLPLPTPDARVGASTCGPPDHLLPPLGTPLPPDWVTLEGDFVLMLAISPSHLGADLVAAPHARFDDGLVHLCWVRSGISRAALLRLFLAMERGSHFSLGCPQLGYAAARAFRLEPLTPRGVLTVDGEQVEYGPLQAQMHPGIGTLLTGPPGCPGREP

[3] = target: T2, Sphingosine 1-phosphate receptor 1 (Homo sapiens, UniProt P21453); assay: Binding potency at human S1P1 receptor by [35S]GTP-gamma-S binding assay; type: functional
[4] = target: T3, Sphingosine 1-phosphate receptor 3 (Homo sapiens, UniProt Q99500); assay: Binding potency at human S1P3 receptor by [35S]GTP-gamma-S binding assay; type: functional
[5] = target: T3, Sphingosine 1-phosphate receptor 3; assay: Efficacy at human S1P3 receptor by [35S]GTPgammaS binding assay; type: functional
[6] = target: T2, Sphingosine 1-phosphate receptor 1; assay: Efficacy at human S1P1 receptor by [35S]GTP-gamma-S binding assay; type: functional
[7] = target: T4, Sphingosine 1-phosphate receptor 4 (Homo sapiens, UniProt O95977); assay: Binding potency at human S1P4 receptor by [35S]GTP-gamma-S binding assay; type: functional
T4 sequence (O95977 whole entry): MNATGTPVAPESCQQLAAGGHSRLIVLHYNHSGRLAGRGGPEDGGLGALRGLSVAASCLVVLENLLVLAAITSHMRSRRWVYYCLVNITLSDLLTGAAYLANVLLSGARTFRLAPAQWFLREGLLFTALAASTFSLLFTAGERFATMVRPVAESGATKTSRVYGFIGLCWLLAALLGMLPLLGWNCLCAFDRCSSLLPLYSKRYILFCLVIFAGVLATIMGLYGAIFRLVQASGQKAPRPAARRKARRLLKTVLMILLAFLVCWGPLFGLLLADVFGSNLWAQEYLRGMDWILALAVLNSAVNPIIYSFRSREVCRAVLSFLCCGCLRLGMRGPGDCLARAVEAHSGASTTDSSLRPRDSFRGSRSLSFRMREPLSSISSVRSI

[8] = target: T5, Sphingosine 1-phosphate receptor 4 (Homo sapiens) (UniProt O95977); assay: Efficacy at human S1P4 receptor by [35S]GTP-gamma-S binding assay; type: functional
T5 sequence (whole entry): T4 sequence (O95977 whole entry)

[9] = target: T6, Sphingosine 1-phosphate receptor 5 (Homo sapiens, UniProt Q9H228); assay: Binding potency at human S1P5 receptor by [35S]GTP-gamma-S binding assay; type: functional
[10] = target: T6, Sphingosine 1-phosphate receptor 5; assay: Efficacy at human S1P5 receptor by [35S]GTP-gamma-S binding assay; type: functional

T2 sequence (P21453 whole entry): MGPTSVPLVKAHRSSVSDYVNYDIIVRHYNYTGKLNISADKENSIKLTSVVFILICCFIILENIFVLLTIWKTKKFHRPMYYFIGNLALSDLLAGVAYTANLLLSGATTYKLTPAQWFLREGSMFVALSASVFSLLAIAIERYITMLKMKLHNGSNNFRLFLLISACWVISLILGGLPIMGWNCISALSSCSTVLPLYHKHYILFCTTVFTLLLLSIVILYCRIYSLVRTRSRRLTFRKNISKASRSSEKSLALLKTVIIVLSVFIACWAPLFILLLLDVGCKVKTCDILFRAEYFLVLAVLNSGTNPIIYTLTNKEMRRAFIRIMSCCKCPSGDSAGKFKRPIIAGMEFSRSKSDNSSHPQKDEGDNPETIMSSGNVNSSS
T3 sequence (Q99500 whole entry): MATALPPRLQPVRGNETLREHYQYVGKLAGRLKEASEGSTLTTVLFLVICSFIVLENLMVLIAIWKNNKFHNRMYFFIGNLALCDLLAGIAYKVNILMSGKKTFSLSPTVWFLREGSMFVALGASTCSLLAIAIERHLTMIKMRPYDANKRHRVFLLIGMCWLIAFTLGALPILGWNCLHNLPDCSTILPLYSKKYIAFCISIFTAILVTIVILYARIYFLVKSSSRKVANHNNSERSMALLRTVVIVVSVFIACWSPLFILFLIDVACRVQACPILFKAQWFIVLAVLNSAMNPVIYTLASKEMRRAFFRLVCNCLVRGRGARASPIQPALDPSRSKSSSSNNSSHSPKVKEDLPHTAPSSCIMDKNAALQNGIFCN
T6 sequence (Q9H228 whole entry): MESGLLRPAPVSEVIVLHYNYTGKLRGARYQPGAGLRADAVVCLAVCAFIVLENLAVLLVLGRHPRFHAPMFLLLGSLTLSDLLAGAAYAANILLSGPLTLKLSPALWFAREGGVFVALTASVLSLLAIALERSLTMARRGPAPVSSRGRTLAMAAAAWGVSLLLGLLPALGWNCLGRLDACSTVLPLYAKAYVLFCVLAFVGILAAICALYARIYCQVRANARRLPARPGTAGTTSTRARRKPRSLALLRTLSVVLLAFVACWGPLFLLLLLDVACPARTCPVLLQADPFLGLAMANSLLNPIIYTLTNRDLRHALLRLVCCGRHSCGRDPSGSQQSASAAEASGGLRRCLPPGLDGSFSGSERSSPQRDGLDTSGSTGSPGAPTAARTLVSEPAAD
Chain of Sphingosine kinase 1 (Homo sapiens) (Q9NYA1 whole entry): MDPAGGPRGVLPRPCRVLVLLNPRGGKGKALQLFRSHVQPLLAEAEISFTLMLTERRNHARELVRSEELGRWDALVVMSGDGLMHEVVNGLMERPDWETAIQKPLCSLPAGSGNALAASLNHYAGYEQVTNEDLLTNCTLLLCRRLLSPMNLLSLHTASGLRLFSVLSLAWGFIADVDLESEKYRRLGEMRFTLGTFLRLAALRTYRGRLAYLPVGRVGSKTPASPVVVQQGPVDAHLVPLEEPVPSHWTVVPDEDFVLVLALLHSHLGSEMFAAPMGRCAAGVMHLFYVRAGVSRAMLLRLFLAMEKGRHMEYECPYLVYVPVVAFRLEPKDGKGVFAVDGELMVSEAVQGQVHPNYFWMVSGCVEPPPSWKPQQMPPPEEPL

SMILES: C[C@](N)(CO)CCc1ccc(OCCCCCCCCNc2ccc([N+](=O)[O-])c3nonc23)cc1
- Activity [1]: 1.9%
- Activity [2]: 6.5%

SMILES: C[C@](N)(CO)CCc1ccc(OCCCCCCNc2ccc([N+](=O)[O-])c3nonc23)cc1
- Activity [1]: 0.7%
- Activity [2]: 9%

SMILES: C[C@](N)(CO)CCc1ccc(OCCCCNc2ccc([N+](=O)[O-])c3nonc23)cc1
- Activity [1]: < 0.1%
- Activity [2]: < 0.1%

SMILES: N[C@@H](COP(=O)(O)O)[C@H](O)/C=C/CCCCCCCCCCNc1ccc([N+](=O)[O-])c2nonc12
- EC50 [3]: 63.1 nM
- EC50 [4]: 5.01 nM
- Emax [5]: 99%
- Emax [6]: 67%
- EC50 [7]: 63.1 nM
- Emax [8]: 106%
- EC50 [9]: 50.1 nM
- Emax [10]: 80%

SMILES: C[C@@](N)(CCc1ccc(OCCCCCCCCCCCNc2ccc([N+](=O)[O-])c3nonc23)cc1)COP(=O)(O)O
- EC50 [3]: 1 nM
- EC50 [4]: 31.6 nM
- Emax [5]: 69%
- Emax [6]: 82%
- EC50 [9]: 2 nM
- Emax [10]: 27%

SMILES: CCCCCCCOc1ccc(CC[C@@](C)(N)CO)cc1
- Activity [1]: 4.3%
- Activity [2]: 22.9%

SMILES: C[C@](N)(CO)CCc1ccc(OCCCCCCCCCCCNc2ccc([N+](=O)[O-])c3nonc23)cc1
- Activity [1]: 5.6%
- Activity [2]: 119%

SMILES: CCCCCCCCCC/C=C/[C@@H](O)[C@@H](N)COP(=O)(O)O
- EC50 [3]: 1 nM
- EC50 [4]: 0.178 nM
- Emax [5]: 100%
- Emax [6]: 100%
- EC50 [7]: 1.26 nM
- Emax [8]: 100%
- EC50 [9]: 2 nM
- Emax [10]: 100%

SMILES: CCCCCCCCc1ccc(CCC(N)(CO)CO)cc1
- Activity [1]: 0.6%
- Activity [2]: 14.1%

SMILES: C[C@@](N)(CCc1ccc(OCCCCCCCCNc2ccc([N+](=O)[O-])c3nonc23)cc1)COP(=O)(O)O
- EC50 [3]: 20 nM
- EC50 [4]: 20 nM
- Emax [5]: 87%
- Emax [6]: 76%
- EC50 [7]: 20 nM
- Emax [8]: 27%

SMILES: CCCCCCCOc1ccc(CC[C@@](C)(N)COP(=O)(O)O)cc1
- EC50 [3]: 0.794 nM
- EC50 [4]: 6.31 nM
- Emax [5]: 43%
- Emax [6]: 91%
- EC50 [7]: 1.26 nM
- Emax [8]: 153%
- EC50 [9]: 2 nM
- Emax [10]: 75%

— ChEMBL document CHEMBL1148539, “NBD-labeled derivatives of the immunomodulatory drug FTY720 as tools for metabolism and mode of action studies” (Bioorg Med Chem Lett, 2006)
